Assay results collected from several papers.
Protocols differ between the studies behind these lines.
Target: Serine/threonine-protein kinase ULK2 (ULK2, Homo sapiens, UniProt Q8IYT8)

C=CC(=O)Nc1cc(Nc2nccc(Nc3cc(Cl)c(F)cc3C(C)(C)O)n2)c(OC)cc1N1CC[C@@H](N(C)C)C1  inhibition (enzyme activity, inhibitor; 1 µM): -2%
COc1cc(Nc2cnc(C#N)c(O[C@H](C)CN(C)C)n2)ncc1-c1cnn(C)c1  remaining activity (enzyme activity, inhibitor, radiometric; 1 µM): 42%
O=C(Nc1cnn(-c2csc(C(=O)NC3COC3)c2)c1)Nc1c(F)cccc1Cl  remaining activity (enzyme activity, inhibitor; 5 µM): 105%
CN(C(=O)c1ccccc1)c1cc(N(C)c2ccc3c(c2)CCc2ccc(C(=O)NCCN4CCOCC4)cc2C3=O)ccc1F  remaining binding (cell-free assay, competition with immobilised ligand; 1 µM): 100%
C[S+]([O-])c1ccc(-c2nc(-c3ccncc3)c(-c3ccc(F)cc3)[nH]2)cc1 (stereo not shown)  remaining signal (cell-free assay; 0.5 µM): 83.5%
C[C@@H](c1cccc(C#N)c1)n1cc(Cl)cc(C(N)=O)c1=N  remaining binding (cell-free assay, competition with immobilised ligand; 1 µM): 89%
O=C(CSc1nc2nccnc2c(=O)n1CCc1ccccc1)Nc1nccs1  inhibition (enzyme activity, inhibitor; 10 µM): 2%
COc1cc(/C=C/C(=O)CC(=O)/C=C/c2ccc(O)c(OC)c2)ccc1O  activity vs control (enzyme activity, inhibitor; 1 µM): 105%
N#CCCc1ccc2c(c1)-c1[nH]c3ccc([N+](=O)[O-])cc3c1CC(=O)N2  remaining signal (cell-free assay; 0.5 µM): 73.1%
CCCOc1ccc(OC)c(F)c1C(=O)c1ccc(C(=O)N[C@@H]2CNC[C@H]2NC(=O)c2ccc3[nH]ncc3c2)cc1  remaining activity (enzyme activity, inhibitor; 10 µM): 101%
CCCOc1ccc([C@@H]2[C@@H](C(=O)O)[C@H](c3ccc4c(c3)OCO4)CN2CC(=O)Nc2c(CC)cccc2CC)cc1  remaining binding (cell-free assay, competition with immobilised ligand; 1 µM): 76%
CNC(=O)c1cc(Oc2ccc(NC(=O)Nc3ccc(Cl)c(C(F)(F)F)c3)cc2)ccn1  remaining signal (cell-free assay; 0.5 µM): 106%
COc1cc(Cl)c(C(=O)N[C@@H](CN[C@H]2CC[C@@H](N)CC2)Cc2ccc(C#N)cc2)cc1-c1ccc(CN[C@H](C)c2ccc(C)cc2)o1  remaining activity (enzyme activity, inhibitor; 1 µM): 94%
Nc1c(C(=O)NCc2ccc(C(=O)NCCCC3CCCCC3)cc2)cnn1-c1ccccc1  remaining binding (cell-free assay, competition with immobilised ligand; 0.1 µM): 100%
O=C1Nc2ccc(Cl)cc2C1=Cc1cc(Cl)c(O)c(Cl)c1  remaining signal (cell-free assay; 0.5 µM): 101%
Cc1ccc(C(=O)NCc2ccsc2)cc1C#Cc1cn(C(C)C)c2ncnc(N)c12  activity vs control (enzyme activity, inhibitor; 1 µM): 92%
Cc1cnc(NC2CCOCC2)nc1-n1cnc(C(=O)NC(CN)c2cc(F)cc(Cl)c2)c1 (stereo not shown)  remaining activity (enzyme activity, inhibitor, radiometric; 1 µM): 110%
FC(F)(F)Oc1cccc(-c2cnc3ccc(-c4ccncc4)nn23)c1  activity vs control (enzyme activity, inhibitor, radiometric; 5 µM): 95%
O=C(NCc1ncc(C(F)(F)F)cc1Cl)c1ccc2c(c1)C1(CCS(=O)(=O)CC1)[C@H](C1CC1)N2S(=O)(=O)c1ccc(F)cc1  remaining binding (cell-free assay, competition with immobilised ligand; 1 µM): 58%
CCN1CCN(Cc2ccc(NC(=O)c3ccc(C)c(Oc4ccnc5[nH]ccc45)c3)cc2C(F)(F)F)CC1  inhibition (target engagement in cells, inhibitor, chemoproteomics; Huh-7; 1 µM): -16.6%
Cc1cc(NC(=O)c2cccc3cc(-c4cccc5[nH]nc(N)c45)ccc23)ccc1F  activity vs control (enzyme activity, inhibitor; 0.1 µM): 105%
CN1CCN(c2cnc3c(C4CCN(C(=O)c5ccc(OC(F)(F)F)cc5N)CC4)ncnc3c2)CC1  remaining binding (cell-free assay, competition with immobilised ligand; 1 µM): 100%
